Shown are actives, neighbours in structure and some others; about 2% of the full set was active somewhere.
NTR1 agonist – NTR1 (human) agonism. P30989. NTR1-U2OS beta-arrestin-GFP spot imaging, agonist mode. activation, % at 20 µM. 0.17% of 330,000 active;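 active means activation at or above 40% of the spot to cytoplasm intensity ratio, with at least 20 cells analyzed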
PKA-R1A act – activators of PKA-R1A complex; PKA-R1A dissociation, Cy5-IP20 fluorescence polarization; scaled: DMSO 0%, 113 µM cGMP 100%; activation, % at 11.4 µM; 0.083% of 340,000 active;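 active means percent activation above the mean of all tested compounds plus 3 SD, cut at about 19% in these data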;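 further: higher means more PKAc released from R1A so a rise in polarization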
CAL PDZ FP-1 – CAL PDZ (human) peptide binding inhibition; purified CAL PDZ, TMR-peptide fluorescence polarization, 1 h; AID 602252; inhibition, % at 24.9 µM; Q9HD26; 0.92% of 300,000 active;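 active means mean inhibition of at least 30% with at least half of replicates also reaching 30%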
dFosB activator – enhances mouse delta FosB homodimer DNA binding | P13346 | purified delta FosB, TAMRA-CDK5 oligo fluorescence polarization; percent of positive-control signal above neutral wells | activation, % at 25 µM | 0.99% of 340,000 active | AID 493131;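 active means mean activation above about 17%, with every replicate also reaching it, limit read from the data, passing the limit was not always enough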
Target sequence (P13346 whole entry, looked up): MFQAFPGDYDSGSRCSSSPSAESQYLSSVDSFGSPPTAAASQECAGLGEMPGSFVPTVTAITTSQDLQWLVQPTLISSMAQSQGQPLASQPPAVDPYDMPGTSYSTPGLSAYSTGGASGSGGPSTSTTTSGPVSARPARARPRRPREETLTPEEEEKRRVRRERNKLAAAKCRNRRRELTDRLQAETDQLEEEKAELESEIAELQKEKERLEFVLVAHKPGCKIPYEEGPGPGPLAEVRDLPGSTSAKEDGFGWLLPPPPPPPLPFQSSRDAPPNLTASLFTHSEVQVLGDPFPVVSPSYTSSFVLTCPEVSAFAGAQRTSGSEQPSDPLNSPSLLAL
CAL PDZ FP-2 – inhibitors of human CAL PDZ peptide binding; purified CAL PDZ, TMR-peptide fluorescence polarization, 1 h; inhibition, % at 20 µM; 0.02% of 330,000 active; AID 504414;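 active means highest replicate inhibition of at least 40%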
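Material: tagged CAL PDZ protein CerCALP, purified; buffer or medium: sodium phosphate/NaCl buffer pH 7.4 with TCEP, IgG, Thesit; also added: fluorescent TMR peptide probe; schedule: 1 h incubation at room temperature before polarization reading; technique: fluorescence polarization from S- and P-plane intensities, G-factor corrected; control set: unlabelled peptide and DMSO controls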
PKA-R2B activ – activators of human PKA-R2B complex; PKA-R2B holoenzyme dissociation, Cy5-IP20 fluorescence polarization; R2B truncated from residue 108, S112A mutant; 0% DMSO only, 100% 113 µM cGMP; activation, % at 11.4 µM; 0.079% of 340,000 active;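 active means activation above a cutoff set at the mean over all compounds plus 3 SD, cut at about 18% in these data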;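 further: higher means more holoenzyme dissociation and a rise in polarization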
NTR1 ag conf – confirmation of agonists of human NTR1; activation, % at 20 µM; NTR1-U2OS beta-arrestin-GFP translocation imaging; 38% of 480 active; shares compounds with NTR1 agonist;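 active means mean activation at 20 µM of at least 40%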
Each line names hits and unclear results; the compound was inactive in the other large screens (follow-up assays come after a bar, where shown).

CCOC(=O)N1CCN(c2nc(-c3ccccc3)c3ccccc3n2)CC1	none
CCN(c1ccccc1)S(=O)(=O)c1ccc2c(c1)OCCO2	none
Cc1ccc(-c2ccc(/C=C3\C(=O)ON=C3c3ccccc3)o2)c([N+](=O)[O-])c1	NTR1 agonist 100 | NTR1 ag conf 85
COc1ccc2[nH]c3c(N4CCC(O)(c5cccc(C(F)(F)F)c5)CC4)ncnc3c2c1	NTR1 agonist 49 (no result: CAL PDZ FP-2) | NTR1 ag conf inactive
Cc1ccc(NC(=O)c2nc[nH]c2C(=O)N[C@H](C)c2ccccc2)cc1	NTR1 agonist 41 | NTR1 ag conf inactive
CC(NC(=O)c1ccccc1)C(=O)OCn1nnc2ccccc2c1=O (centres undefined)	none
O=C(CSc1nc2ccc([N+](=O)[O-])cc2[nH]1)c1ccc2ccccc2c1	NTR1 agonist 44 (no result: CAL PDZ FP-1) | NTR1 ag conf inactive
COc1ccc(N(C)S(=O)(=O)c2cccc(C(=O)OCC(=O)N(C)c3ccccc3)c2)cc1	none
O=C(OCC(=O)N1CCCCCC1)c1ccc[nH]c1=O	none
Cc1ccc(CS(=O)(=O)CCC(=O)NCc2ccccc2Cl)cc1	none
COc1ccc(C2=NN(S(=O)(=O)c3ccccc3)C(c3ccccc3)C2)cc1 (centres undefined)	none
CCC(COC)Oc1cc(NCc2ccccc2)c2ncn(C(C)C)c2c1 (centres undefined)	NTR1 agonist 44 | NTR1 ag conf inactive
CCCc1cc(-c2nc(N)ncc2-c2csc(C)n2)c(O)cc1OC	none
Cc1sc(NC(=O)c2ccco2)nc1-c1ccc2c(c1)CC(C)N2C(=O)C1CC1 (centres undefined)	NTR1 agonist 71.1 | NTR1 ag conf 66.1
COc1ccc(C(=O)Nn2c(SCC(=O)NC3CCCCC3)nc3ccccc3c2=O)cc1	none
Cc1ccc(S(=O)(=O)Oc2ccc3c(c2)O/C(=C\c2cccnc2)C3=O)cc1	NTR1 agonist 43 | NTR1 ag conf inactive
CC(=O)Nc1ccc(Nc2nc(C)c([N+](=O)[O-])c(Nc3ccccc3)n2)cc1	NTR1 agonist 46 | NTR1 ag conf inactive
C[C@]12CCC(O)CC1CCC1C2CC[C@]2(C)C(c3cc(C(F)(F)F)n[nH]3)CCC12 (some centres undefined)	NTR1 agonist 74 | NTR1 ag conf inactive
CCc1ccc(NC(=O)COc2ccc(/C=C(/C#N)c3nc4ccccc4[nH]3)cc2OC)cc1	NTR1 agonist 52 | NTR1 ag conf inactive
CCOC(=O)Cc1csc(SCC(=O)NC2CCS(=O)(=O)C2)n1 (centres undefined)	none
CCOc1ccccc1N(C)C(=O)Cn1ncc2c([nH]c3ccc(C)cc32)c1=O	none (no result: CAL PDZ FP-1)
O=C(COC(=O)c1cc(=O)[nH]c2ccccc12)Nc1ccc(Cl)c(S(=O)(=O)N2CCOCC2)c1	none (no result: NTR1 agonist)
COc1ccc(-n2ncc3c(N4CCN(Cc5ccccc5)CC4)ncnc32)cc1	NTR1 agonist 67 | NTR1 ag conf 56
CC(C)C(NC(=O)C1CCC(C(C)(C)C)CC1)C(=O)NCCc1ccc(S(N)(=O)=O)cc1 (centres undefined)	none
Cc1c(/C=N/NC(=O)c2ccccc2O)c2ccccn2c1C(=O)c1ccc(F)cc1	NTR1 agonist 114 | NTR1 ag conf inactive
COc1ccc2[nH]c3c(N4CCN(Cc5ccc6c(c5)OCO6)CC4)ncnc3c2c1	none
CCOC(=O)C1=C(CS(=O)(=O)c2ccc(C)cc2)NC(=O)NC1c1cc(OC)c(OC)c(OC)c1 (centres undefined)	NTR1 agonist 48.4 | NTR1 ag conf inactive
Cc1cccc(OCC(=O)Nc2ccc3c(C)cc(=O)oc3c2)c1	none
O=c1cc(-c2ccc(O)cc2)oc2c(-c3c(O)cc(O)c4c(=O)cc(-c5ccc(O)cc5)oc34)c(O)cc(O)c12	none
N=c1c(C(=O)NCCc2ccccc2)cc2c(=O)n3ccccc3nc2n1Cc1ccco1	NTR1 agonist 43 (no result: CAL PDZ FP-1) | NTR1 ag conf inactive
FC(F)(F)c1cccc(N2CCN(c3ccc4nnc(-c5ccccc5)n4n3)CC2)c1	NTR1 agonist 58 | NTR1 ag conf inactive
CC(C)C[C@@H](CO)N(Cc1ccccc1)S(=O)(=O)N(Cc1ccccc1)[C@@H](CO)CC(C)C	NTR1 agonist 47 | NTR1 ag conf inactive
